# Lmaj promast – Leishmania major promastigote growth inhibition, primary screen; inhibition, % at 10 µM; actives 9% (n = 200,000); AID 1063, 2008; Leishmania major promastigotes, resazurin fluorescence viability; in the data active = inhibition above about 50%;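 also: promastigotes grown with compound for 44 hours at 28 °C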
# b-catenin transl – modulators of beta-catenin nuclear translocation, primary screen, imaging, HeLa cells, immunofluorescence, high-content | actives 0.3% (n = 190,000) | AID 1665, 2009 | nuclear translocation activity, % at 5 µM;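 active = nuclear translocation activity above 50% at 5 µM, with a well cell count of 50 or more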;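 also: per-cell ratio of nuclear to cytoplasmic median beta-catenin stain intensity; plate controls were DMSO negative control for no effect and GSK-3 inhibitor IX positive control for full effect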
#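 Technique: fluorescence imaging of beta-catenin antibody stain plus DAPI / Material: human HeLa cell line / Incubation: compound treatment 24 h, 37°C, 5% CO2 / Read-out basis: % activation of per-cell nuclear versus cytoplasmic median beta-catenin signal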
# HSV replic up – enhancers of HSV replication in host cells, fold increase, host cell viability; HSV replication augmentation in cells; maximum fold increase; actives 0.005% (n = 220,000); AID 1956, 2009; in the data active = maximum fold increase above about 1.5; tested in PC3 cells
# Dynein cargo inh – inhibitors of GR-EGFP nuclear translocation, primary screen, dynein cargo transport inhibitor project, imaging, high-content, 3617.4 mouse cells; AID 1381, 2008; z-score, hits read low; test concentration mostly 20 µM; stimulated with dexamethasone, 1 µM; active compounds read low; actives 0.47% (n = 220,000);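 active = plate z-score of nuclear minus cytoplasmic receptor signal below a set negative limit, without overly bright fluorescence or cell loss, cut at about -3.5 in these data, passing the limit was not always enough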;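 also: z-score of nuclear minus cytoplasmic ring GR-EGFP intensity difference per well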
#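 Also added – dexamethasone, 1.0 µM final · Buffer or medium – tet-free, stripped-serum medium · Schedule – induction 48 h, compound 1 h, agonist 30 min · Detection – formaldehyde fixation, Hoechst nuclear stain, 10x automated fluorescence imaging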
# MT stabilizer – microtubule stabilizers in HeLa cells, primary screen, imaging, high-content imaging; HeLa tubulin immunostaining HCS, 24 h; share of cells brighter than vehicle mean+2SD; AID 2205, 2009; actives 0.83% (n = 200,000); % tubulin-high responders, % at 10 µM;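 active = plate Z-score above 3 for both tubulin-high and condensed-nucleus cell shares, with cell loss under 80%, at 10 µM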;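 also: anti alpha tubulin signal scored within the nucleus-defined area of each cell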
# The depositor's hits bear a star; i = inactive; . = not tested or not shown. In the library only some 8.9% were active in any assay of this set; here they are far more common.
SMILES,Lmaj promast,b-catenin transl,HSV replic up,Dynein cargo inh,MT stabilizer
Clc1ccc2c(c1)[C@H]1OCC[C@H]1[C@@H](c1ccco1)N2,-5,-4,i,1.1,4
Oc1ccccc1-c1nc(NCc2ccco2)c2ccccc2n1,29,-8,i,2.1,5
CC(C)Cc1nnc(NC(=O)CSc2nc(O)c(Cc3ccccc3)c(=O)[nH]2)s1,-7,-1,i,-0.068,3
CCOC(=O)c1sc(NC(=O)CN(CC)CC)c(C(=O)OCC)c1C,7,-1,i,0.096,1
CCOC(=O)N1CCN(CCC(=O)Nc2ccc(C)c(Br)c2)CC1,73*,3,i,-0.61,3
CCc1c(C)nc(Nc2nc(C)c3cc(OC)ccc3n2)[nH]c1=O,98*,0,i,0.37,4
Cc1c(-c2ccccc2)nc2ccccc2c1C(=O)Oc1ccc([N+](=O)[O-])cc1,50*,0,i,-0.34,1
O=C(N/N=C/c1cc2c3c(c1O)CCCN3CCC2)c1ccccc1O,100*,4,i,-0.5,5
Cc1cc(C)c(S(=O)(=O)c2ccccc2)c(Cl)n1,-5,0,i,0.51,2
COc1ccc(S(=O)(=O)N(C(C)=O)c2ccc(OC(C)=O)c3ccccc23)cc1[N+](=O)[O-],100*,1,i,-0.25,7
O=[N+]([O-])c1ccc(NC(=S)NCCc2ccc(Cl)cc2)cc1,91*,-5,i,0.013,1
c1cc2c(cc1OCCNC1CCCC1)CCC2,76*,-2,i,0.74,4
COc1ccc(N=c2cc(-c3ccc(OC)cc3)oc3ccccc23)cc1,42,3,i,0.46,4
CN(CC(O)COC(c1ccccc1)c1ccccc1)C1CCCCC1 (stereo unspecified),19,-2,i,-0.81,4
CCOC(=O)c1c(CNCCN(CC)CC)n(C)c2cc(Br)c(OC)cc12,100*,-5,i,1.9,3
CCCSc1ccc2nc(NC(=O)OC)[nH]c2c1,8,.,i,0.28,20*
Clc1ccc(C2=NNC(=NCc3ccc4c(c3)OCO4)SC2)cc1,16,-1,i,-1.2,4
COC(=O)CSc1nnc(-c2cccc(NC(=O)c3ccc(C)cc3)c2)n1C,-6,-6,i,-0.47,1
CCOc1ccc2[nH]c3c(=O)n(CCC4=CCCCC4)cnc3c2c1,.,0,i,0.44,.
CCn1nnnc1SCC(=O)c1cc(Cl)ccc1OC,-6,-1,i,-1.3,2
CC(=O)c1ccc(NC(=O)C2C3C=CC(C3=C(c3ccccc3)c3ccccc3)C2C(=O)O)cc1 (stereo unspecified),52*,-2,i,0.18,2
O=C(Cc1ccc(-c2ccccc2)cc1)NCc1cccnc1,11,45,i,1.6,13*
CC(C)CCNCC(O)CON=C1c2ccccc2-c2ccccc21 (stereo unspecified),88*,0,i,-0.9,13
Cn1c(=O)c(=O)n(C)c2cc(S(=O)(=O)Nc3ccc(OC(F)(F)F)cc3)ccc21,99*,-6,i,0.87,2
Clc1ccc(-c2c[n+](Cc3ccc(Cl)cc3Cl)c3n2CCCCC3)cc1,.,-1,i,-0.12,.
SMILES,Lmaj promast,b-catenin transl,HSV replic up,Dynein cargo inh,MT stabilizer
CCc1nc(Sc2nnnn2-c2ccccc2)c2c3c(sc2n1)CCCC3,98*,-2,i,-0.15,5
COc1ccc(CNC(=O)c2cccc(NC(=O)c3ccccc3)c2)cc1,18,1,i,-0.81,1
COc1cc(NC(=O)Cn2nnc(-c3ccccc3N)n2)cc(OC)c1,55*,-3,i,1.2,2
CCCCC(O)(CCCC)C(=O)NN(C(=O)OCC)c1ccccc1,-2,-1,i,0.34,4
O=c1c(-c2cnn(-c3ccccc3)c2)coc2cc(O)ccc12,96*,5,i,-0.37,3
CCOc1ccc(OCCOCCNCCOC)cc1,70*,1,i,-1,2
Cc1cc(O)c(-c2cc(O)c(C)cc2O)cc1O,.,-4,i,-6*,.
CC1(c2ccccc2)CC(C)(C)N2C(=O)C3(C(C#N)=C(N)Oc4cc(O)ccc43)c3cccc1c32 (stereo unspecified),12,.,i,0.0089,1
Oc1c(CN2CCc3ccccc3C2)cc(Cl)c2cccnc12,100*,.,i,-0.7,3
OCCN1CCN(CC(O)COCc2ccc3c(c2)OCO3)CC1 (stereo unspecified),-4,-2,i,-0.11,4
O=C(CSc1nnc(-c2cccs2)o1)N1CCCc2ccccc21,-6,.,i,0.66,2
CCOC(=O)c1ccc(NS(=O)(=O)N2CCCCCC2)cc1,95*,.,i,-0.78,3
O=C(CCC(=O)Nc1cccc(Cl)c1)N/N=C/c1cc([N+](=O)[O-])ccc1O,32,2,i,-0.012,9
CCCN(CCC)C1Sc2ccc(C(=O)OC)cc2NC1=O (stereo unspecified),-3,.,.,-0.053,1
O=C(NCCc1ccccc1)C(c1cccs1)N(C(=O)c1csnn1)C1CC1 (stereo unspecified),-2,1,i,-0.027,7
Cc1ccc2[nH]c3c(c2c1)CCC3=O,-2,-1,i,0.49,12
COc1ccc(Cl)cc1-c1nc(-c2ccc(NC(=O)c3cccs3)cc2)no1,65*,4,i,-0.077,6
O=C(Nc1ccc(S(=O)(=O)NC2CCCCC2)cc1)c1ccco1,10,-2,i,-0.36,2
COc1cc(C(=O)OCC(=O)Nc2ccc(C(C)=O)cc2)ccc1OCC(=O)N1CCOCC1,66*,-1,i,-0.47,2
COCCCNC(=S)NC1CC2CCCC(C1)N2Cc1ccco1 (stereo unspecified),0,0,i,-0.68,3
Cc1cc(C)nc(N(C#N)CCOc2ccc(Cl)cc2)n1,-2,-1,i,-0.51,2
Clc1cccc(-c2nc3nc4ccccc4nc3n2Cc2ccccc2)c1,52*,-2,i,1.3,2
CCOC(=O)N/N=C/c1cc(C)n(-c2ccccc2)c1C,16,1,i,0.37,2
COCCNCCOc1ccc(C)cc1[N+](=O)[O-],1,-1,i,0.26,3
